T cell HTS – modulators of CD8 T cell-vesicle binding, primary screen, mouse 2C CD8+ T cells, flow cytometry. 330,000 compounds, 0.068% hits. response (vesicle binding), % at 7 µM. 2C CD8+ T cell-vesicle binding; hits give low values;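 active = response, share of CD8 T cells binding vesicles, and their 90th percentile fluorescence all below set limits, cut at about 80% in these data, passing the limit was not always enough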;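 note: values below 100% mean blocked vesicle binding to the CD8+ T cells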
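Assay system: 2C TCR transgenic mouse naive CD8+ T cells, MACS-purified | Read-out: CD8+ gate FL2 mean fluorescence as % of same-row positive control | Signal: High-throughput flow cytometry with anti-B7-1 and anti-CD8 staining | Timing: Binding step 1.5 h, 37 °C, antibody labelling 20 min, ice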
CaV13 FRET inh – Disruptors of the CACNA1D IQ motif to Ca2+-dependent inactivation inhibitor domain association, primary screening, Förster resonance energy transfer in intact living …. 340,000 compounds, 0.098% hits. HEK cells, CFP/YFP FRET ICDI-IQ, plate reader, 10 min; percent FRET-ratio fall versus neutral wells. inhibition, % at 12.3 µM. AID 743397;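 active = mean replicate inhibition of at least 30% and at least 1% of replicates passing that level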;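 note: 0% = median of the neutral control wells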
proCasp7 act – procaspase-7 activators, primary screen, counter-screen for procaspase-3 activator project, biochemical, absorbance, HTS, human. Caspase-7 (Homo sapiens), P55210. recombinant procaspase-7, Ac-DEVD-pNA absorbance 405 nm; D23A/D198A/D206A triple mutant, cannot self-cleave; scale: DMSO 0, 5 µM enzyme 100. activation, % at 8.5 µM. 330,000 compounds, 0.093% hits. AID 463210, 2010;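 active = percent activation above the screen-wide mean plus 3 SD, cut at about 25% in these data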
Target sequence (P55210 whole entry D23A/D198A/D206A): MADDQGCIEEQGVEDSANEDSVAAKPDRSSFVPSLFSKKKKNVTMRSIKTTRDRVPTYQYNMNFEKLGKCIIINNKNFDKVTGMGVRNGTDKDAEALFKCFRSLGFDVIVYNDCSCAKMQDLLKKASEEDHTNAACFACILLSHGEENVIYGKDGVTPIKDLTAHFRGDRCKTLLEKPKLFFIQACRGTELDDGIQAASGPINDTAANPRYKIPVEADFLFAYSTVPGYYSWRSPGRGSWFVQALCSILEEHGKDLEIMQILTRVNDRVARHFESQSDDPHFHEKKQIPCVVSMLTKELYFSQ
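System: Procaspase-7 triple mutant (PC-7 D3A); measure: % activation from two-timepoint absorbance difference, scaled to controls; times: 1 h compound preincubation, 2 h substrate cleavage, 25 °C; also added: Ac-DEVD-pNA substrate, 400 µM as added; measured by: Epi-absorbance of released pNA at 405 nm, two timepoints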
proCasp3 act – activators of human procaspase-3 D3A mutant, primary screen, biochemical, absorbance, PC-3 D3A mutant, single concentration; Caspase-3 (Homo sapiens), P42574; activation, % at 8.5 µM; recombinant procaspase-3 D3A, Ac-DEVD-pNA absorbance 405 nm; 330,000 compounds, 0.11% hits;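 active = activation above the mean of all tested compounds plus 3 SD, cut at about 21% in these data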;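 note: 0% = DMSO alone and 100% = DMSO wells spiked with extra 5 µM PC-3 D3A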
Target sequence (P42574 whole entry D9A/D28A/D175A): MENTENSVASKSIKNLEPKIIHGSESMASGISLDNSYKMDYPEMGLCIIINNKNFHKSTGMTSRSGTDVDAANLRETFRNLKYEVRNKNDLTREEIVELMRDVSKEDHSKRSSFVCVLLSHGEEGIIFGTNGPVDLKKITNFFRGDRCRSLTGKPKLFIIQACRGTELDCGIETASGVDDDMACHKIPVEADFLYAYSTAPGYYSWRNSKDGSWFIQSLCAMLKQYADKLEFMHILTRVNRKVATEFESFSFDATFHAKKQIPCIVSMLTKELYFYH
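Assay system: Autoprocessing-dead procaspase-3 D3A mutant enzyme; also added: Ac-DEVD-pNA; doses: one concentration, 8.5 µM nominal, 0.8% DMSO; times: 1 h compound preincubation, 2 h substrate hydrolysis at 25 °C; technique: 405 nm absorbance of p-nitroaniline, reads at 0 and 120 min; measure: % activation between DMSO and enzyme-spiked controls; repeats: single replicate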
aDG glyco act – activators of alpha-DG glycosylation, primary screen, uHTS, Pro5-aDG cells, AlphaScreen | alpha-DG glycosylation AlphaScreen (IIH6); 0% Pro5, 100% B10-LARGE cell signal | activation, % at 10 µM | 360,000 compounds, 0.22% hits;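 active = activation of at least 8% versus controls, or a plate z-score of at least 8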;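 note: Pro5 are CHO cells carrying HIG-tagged alpha-DG that lacks glycosylation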
GRK2 aptamer HTS – compounds blocking aptamer binding on GRK2 – biochemical, human GRK2, bead flow cytometry, HTS, primary screen. FAM-aptamer displacement from GRK2. Beta-adrenergic receptor kinase 1 (Homo sapiens), P25098. inhibition of aptamer binding, % at 10 µM. AID 488847, 2010. 330,000 compounds, 0.59% hits;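 active = inhibition of aptamer binding above 40%, roughly 3 SD of noise, on plates passing a quality check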;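 note: median bead fluorescence of bound FAM aptamer so fluorescent compounds give negative values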
GRK2 CP1 – GRK2 aptamer-displacing inhibitors, retest, confirmation, biochemical, cherry pick 1, bead flow cytometry; shares compounds with GRK2 aptamer HTS; bead-bound GRK2, FAM-aptamer displacement; aptamer displacement, % at 10 µM; 2,000 compounds, 4% hits; AID 504451, 2011;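 active = aptamer displacement above 40%, near three times the noise of non-fluorescent compounds, on plates passing quality checks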;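 note: negative values mostly reflect intrinsic compound fluorescence rather than true enhancement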
Aptamer quench – counter-screen for GRK2 aptamer inhibitors: fluorescent aptamer quenchers | shares compounds with GRK2 aptamer HTS | Fluorescent RNA aptamer beads, quenching, flow cytometry; hits give high values | fluorescence change (kMESF span), kMESF (concentration not given with the values) | 110 tested, under 10 active | AID 504521;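 active = compounds whose bead fluorescence drops by more than 37 kMESF across the dose range, marking them as dye quenchers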
FAM quench CP1 – counter-screen for GRK2 aptamer inhibitors: fluorescent aptamer quenchers. shares compounds with GRK2 aptamer HTS. Carboxyfluorescein RNA aptamer on beads, flow cytometry quenching; hits give low values. fluorescence response (% of DMSO), % at 10 µM. 2,000 tested, under 10 active. AID 504580;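 active = compounds that quench the bead-bound fluorescent RNA probe, cutting fluorescence to under half of the solvent control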;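 note: counterscreen run without GRK2 so only probe quenching by compound is measured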
GRK2 confirm 2 – GRK2 aptamer-displacing inhibitors, hit retest, confirmation, biochemical, cherry pick 2, bead flow cytometry. shares compounds with GRK2 aptamer HTS. bead-bound GRK2, FAM-aptamer displacement. AID 504782, 2011. 360 tested, under 10 active. inhibition of aptamer binding, % at 10 µM;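 active = inhibition of aptamer binding above 40%, about triple the noise seen with nonglowing compounds, on plates passing quality control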;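 note: negative values mostly come from compounds that fluoresce themselves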
FAM quench CP2 – counter-screen for GRK2 binding hits: quenchers of fluorescent RNA aptamer. carboxyfluorescein RNA aptamer beads, flow cytometry quenching; hits give low values. shares compounds with GRK2 aptamer HTS. fluorescence response vs DMSO, % at 10 µM. 360 tested, under 10 active;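 active = response vs DMSO under 50%, meaning signal dropped by over half, treated as fluorescence quencher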;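 note: labelled aptamer on streptavidin beads without GRK2 as a quench counter-screen; 100% = bead fluorescence of DMSO wells and lower means quenching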
The depositor's hits bear a star. Shown are actives, neighbours in structure and some others; about 1.1% of the full set was active somewhere.

Results for CN(c1ncc(C(F)(F)F)cc1Cl)N1C(=O)c2cccc([N+](=O)[O-])c2C1=O ?
T cell HTS: 394; CaV13 FRET inh: -20; proCasp7 act: -1; proCasp3 act: -10; aDG glyco act: 0; GRK2 aptamer HTS: 57*; GRK2 CP1: 0; FAM quench CP1: 102

Results for O=C(COC(=O)Cc1ccc(-c2ccccc2)cc1)NCc1ccc(F)cc1 ?
T cell HTS: 335; CaV13 FRET inh: -4; proCasp7 act: -12; proCasp3 act: -2; aDG glyco act: 0; GRK2 aptamer HTS: 8; GRK2 CP1: -1; FAM quench CP1: 99

How did CC(=O)NN1CCc2cc3ccc(C)cc3nc21 do in these assays?
T cell HTS: 218; CaV13 FRET inh: -2; proCasp7 act: -1; proCasp3 act: 3; aDG glyco act: 0; GRK2 aptamer HTS: 90*; GRK2 CP1: -10; FAM quench CP1: 96

How did O=C(NCc1ccco1)c1cccc(NC(=O)c2ccco2)c1 do in these assays?
T cell HTS: 351; CaV13 FRET inh: -9; proCasp7 act: -1; proCasp3 act: 10; aDG glyco act: 0; GRK2 aptamer HTS: 0; GRK2 CP1: -3; FAM quench CP1: 101

How did O=C(C1CC(c2cccc(Br)c2)=NO1)N1CCc2ccccc2C1 (stereo not drawn) do in these assays?
T cell HTS: 310; CaV13 FRET inh: -5; proCasp7 act: 6; proCasp3 act: 7; aDG glyco act: 0; GRK2 aptamer HTS: 0

What do the screens show for `O=C(NCc1cccc(OC(F)(F)F)c1)c1cccc2c1C(=O)c1ccc(-c3ccc(F)cc3OCc3ccccc3)cc1S2(=O)=O`?
T cell HTS: 360; CaV13 FRET inh: -5; proCasp7 act: 9; proCasp3 act: 8; aDG glyco act: 0; GRK2 aptamer HTS: 2

How did CN(Cc1ccccc1)S(=O)(=O)c1ccc2[nH]cc(C(=O)NCC3CCCO3)c(=O)c2c1 (stereo not drawn) do in these assays?
T cell HTS: 213; CaV13 FRET inh: -9; proCasp7 act: 13; proCasp3 act: -4; aDG glyco act: 0; GRK2 aptamer HTS: 45*; GRK2 CP1: 2; FAM quench CP1: 101

How did Cc1cccc2nc(-c3ccccc3)c(-c3ccc(CN4CCC(n5cc(-c6ccccc6)[nH]c5=O)CC4)cc3)nc12 do in these assays?
CaV13 FRET inh: -16

What do the screens show for `COCCn1c(SCC(=O)Nc2cccc(C)c2)nnc1C(C)C`?
T cell HTS: 166; CaV13 FRET inh: -4; proCasp7 act: 1; proCasp3 act: -7; aDG glyco act: 0; GRK2 aptamer HTS: 41*; GRK2 confirm 2: 5; FAM quench CP2: 100

How did CCC(=O)Nc1cccc(C2=NOC3(C2)C[C@H](C(N)=O)N(C(=O)CC#N)C3)c1 (stereo partly drawn) do in these assays?
T cell HTS: 759; CaV13 FRET inh: -10; proCasp7 act: -1; proCasp3 act: -11; aDG glyco act: 0; GRK2 aptamer HTS: 0; GRK2 confirm 2: -35; FAM quench CP2: 101

How did N[C@H]1CONC1=O do in these assays?
T cell HTS: 889; proCasp7 act: 13; proCasp3 act: 7; GRK2 aptamer HTS: 4; GRK2 CP1: -1; FAM quench CP1: 101

How did COc1ccc(N2CCN(CCCn3c(=S)[nH]c4ccccc4c3=O)CC2)cc1 do in these assays?
T cell HTS: inactive; CaV13 FRET inh: -3; proCasp7 act: 7; proCasp3 act: -3; aDG glyco act: 0; GRK2 aptamer HTS: 23; GRK2 CP1: -2; FAM quench CP1: 95

How did O=S1(=O)CCC(N=Nc2c(O)n(Cc3ccccc3)c3ccccc23)C1 (stereo not drawn) do in these assays?
T cell HTS: 152; CaV13 FRET inh: -8; proCasp7 act: 12; proCasp3 act: -6; aDG glyco act: 0; GRK2 aptamer HTS: 66*; GRK2 CP1: -1; FAM quench CP1: 99

Results for O=C(O)C1C2C=CC(CC2)C1C(=O)O (stereo not drawn) ?
T cell HTS: 278; CaV13 FRET inh: -5; proCasp7 act: 8; proCasp3 act: 6; aDG glyco act: 1; GRK2 aptamer HTS: 60*; GRK2 CP1: 52*; Aptamer quench: -0.4; FAM quench CP1: 100

Results for O=C(O)/C(=C\c1ccc2ccccc2c1)c1cccc2ccccc12 ?
T cell HTS: 556; CaV13 FRET inh: -11; proCasp7 act: 1; proCasp3 act: 12; aDG glyco act: 0; GRK2 aptamer HTS: 2

Results for Cc1ccc(CNC(=O)CCC2CCCN(C(=O)c3ccc4c(c3)OCO4)C2)o1 (stereo not drawn) ?
T cell HTS: 230; CaV13 FRET inh: -5; proCasp7 act: -4; proCasp3 act: 0; aDG glyco act: 0; GRK2 aptamer HTS: 45*; GRK2 CP1: -2; FAM quench CP1: 93

Results for Cc1[nH]nc2c1/C(=N\O)CCC2 ?
T cell HTS: 205; CaV13 FRET inh: -3; proCasp7 act: 10; proCasp3 act: 7; aDG glyco act: 0; GRK2 aptamer HTS: 40; GRK2 CP1: -3; FAM quench CP1: 102

Screening results from PubChem BioAssay.
